Source: PubChem BioAssay (several laboratories)
Most compounds without a hit are left out; they make up all but 0.74% or so of the library.
RGS7-Gao reg = regulators of human RGS7-Galphao interaction | Multiplexed bead flow cytometry, RGS7-Galphao binding; actives lie on both sides | P09471 | hit rate 0.35% among 220,000 | binding response (% of control), % at 10 µM | AID 1439; in the data active = binding response below about 49% or above about 150%; inconclusive = no clear call, values can overlap the other calls; inactive = in between;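 also: fluorescent Galphao held in activated GDP-AlF4 state binding bead-coupled RGS7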
RGS4-Gao reg = human RGS4-Galphao interaction regulation | P09471 | hit rate 0.33% among 220,000 | binding response (% of control), % at 10 µM | Multiplexed bead flow cytometry, RGS4-Galphao binding; actives lie on both sides; in the data active = binding response below about 49% or above about 150%; inactive = in between;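 also: fluorescent Galphao activated with aluminum fluoride binding bead-coupled RGS4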
Biofilm kill mix = mixtures killing C. albicans biofilm; C. albicans biofilm persisters + clotrimazole, fluorescence viability; primary screen in compound mixtures of four per well; inhibition, % at 7.6 µM; hit rate 0.02% among 120,000;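 active = inhibition above 30.3% in the primary screen of four-compound pools, then above 30% when the compound was retested; inconclusive = passed the primary limit but could not be retested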;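 also: compounds exposed to preformed 24 h biofilms for 48 h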
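Assay system: C. albicans biofilms / Medium: RPMI/MOPS medium, pH 7.0 / Schedule: biofilm formation 24 h, compound exposure 48 h, 37 °C / Measured by: Alamar Blue fluorescence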
RGS8-Gao reg = modulates binding of RGS8 to human Galphao. multiplexed bead flow cytometry; actives lie on both sides. response (percent of control binding), % at 10 µM. hit rate 0.34% among 220,000. AID 1423; in the data active = response below about 60% or above about 140%; inactive = in between;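 also: Galphao activated as the GDP aluminium fluoride complex binding bead-coupled RGS8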
RGS16-Gao HTS = regulators of human RGS16-Galphao interaction; O15492+P09471; bead-based flow cytometry RGS16-Galphao binding, fluorescence; actives lie on both sides; hit rate 0.38% among 220,000; binding response (% of control), % at 10 µM;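 also: Galphao activated by GDP with aluminum fluoride before binding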
Target sequence (O15492 whole entry, looked up): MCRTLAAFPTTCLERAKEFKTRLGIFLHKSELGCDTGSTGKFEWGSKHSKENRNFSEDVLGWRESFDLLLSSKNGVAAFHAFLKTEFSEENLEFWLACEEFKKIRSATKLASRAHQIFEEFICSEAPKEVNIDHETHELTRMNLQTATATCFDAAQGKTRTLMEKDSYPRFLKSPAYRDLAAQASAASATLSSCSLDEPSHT
Target sequence (P09471 whole entry, looked up): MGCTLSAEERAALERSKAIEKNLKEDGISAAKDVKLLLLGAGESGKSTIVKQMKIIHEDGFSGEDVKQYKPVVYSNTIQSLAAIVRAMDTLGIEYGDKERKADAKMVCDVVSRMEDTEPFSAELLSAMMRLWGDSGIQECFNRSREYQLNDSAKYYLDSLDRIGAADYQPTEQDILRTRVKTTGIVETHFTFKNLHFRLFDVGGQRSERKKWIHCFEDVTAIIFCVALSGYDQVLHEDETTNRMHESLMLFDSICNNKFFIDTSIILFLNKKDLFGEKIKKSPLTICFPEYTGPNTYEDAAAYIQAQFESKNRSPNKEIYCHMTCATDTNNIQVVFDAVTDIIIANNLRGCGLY
RGS4-Gao HTS = modulates binding between human RGS4 and Galphao. AID 1504. multiplexed bead flow cytometry, RGS–Galpha-o binding. RGS4–Galpha-o binding response, % at 10 µM. hit rate 99% among 1,600. shares compounds with RGS16-Gao HTS;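 also: fluorescently labeled Galpha-o bound to GDP with aluminium fluoride binding biotinylated RGS beads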
Target sequence (P09471 whole entry, looked up): as above
Target sequence (P49798 whole entry, looked up): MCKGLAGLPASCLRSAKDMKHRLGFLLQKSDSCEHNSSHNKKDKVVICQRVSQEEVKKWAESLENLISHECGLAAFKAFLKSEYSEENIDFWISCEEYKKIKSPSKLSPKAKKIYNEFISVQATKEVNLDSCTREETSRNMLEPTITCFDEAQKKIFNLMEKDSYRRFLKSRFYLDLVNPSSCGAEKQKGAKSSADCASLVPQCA
Avidin counter = biotin-avidin bead binding disruption counter-screen. inhibition, % at 10 µM. shares compounds with RGS16-Gao HTS. streptavidin beads, fluorescein-biotin binding, flow cytometry. 1,700 tested, under 10 active;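 active = inhibition above 50%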;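 also: median green fluorescence of gated singlet beads compared with DMSO control wells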
RGS8-Gao single = RGS8-Galphao interaction regulation, single point confirmation | shares compounds with RGS16-Gao HTS | bead-based flow cytometry RGS8-Galphao binding, fluorescence; actives lie on both sides | binding response (% of control), % at 10 µM | hit rate 3% among 1,700; in the data active = binding response below about 72% or above about 130%; inactive = in between;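 also: Galphao activated as GDP AlF4 complex before binding bead RGS8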
RGS7-Gao single = RGS7-Galphao interaction regulation, single point confirmation. shares compounds with RGS16-Gao HTS. bead-based flow cytometry RGS7-Galphao binding; actives lie on both sides. response (percent of control binding), % at 10 µM. hit rate 7.8% among 1,700. AID 1837; in the data active = response below about 75% or above about 130%; inactive = in between;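 also: fluorescent Galphao activated with GDP and aluminum fluoride binding bead-coupled RGS7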
RGS16-Gao conf = confirmation of regulators of human RGS16-Galphao interaction; bead-based flow cytometry, RGS16-Galphao binding; actives lie on both sides; hit rate 4% among 1,700; AID 1838; shares compounds with RGS16-Gao HTS; response (% of control binding), % at 10 µM; in the data active = response below about 74% or above about 130%; inactive = in between;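 also: Galphao activated as the GDP aluminium fluoride complex binding bead-coupled RGS16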
RGS4-Gao single = RGS4-Galphao interaction regulation, single point confirmation; RGS4-Galphao binding, multiplexed bead flow cytometry; actives lie on both sides; AID 1840; shares compounds with RGS16-Gao HTS; hit rate 4% among 1,700; binding response (% of control), % at 10 µM; in the data active = binding response below about 74% or above about 130%; inactive = in between
RGS19-Gao conf = confirmation of regulators of human RGS19-Galphao interaction; bead-based flow cytometry RGS19-Galphao binding; actives lie on both sides; AID 1841; shares compounds with RGS16-Gao HTS; hit rate 5% among 1,700; response (percent of control binding), % at 10 µM; in the data active = response below about 50% or above about 160%; inactive = in between
Large screens that a line does not name were inactive (follow-up assays come after a bar, where shown); [ ] = dose if it differs, or a comment. Unless noted, no rule for the calls is given here.

C(#CCN1CCCC1)CC(c1ccccc1)c1ccccc1	none
O=C(Cc1nnc(NC(=O)Nc2ccccc2F)s1)NCc1ccccc1	RGS7-Gao reg inconclusive
O=C(/C=C\c1ccccc1OC(=O)c1ccccc1F)c1cc2ccccc2o1	none
COc1cc(CN2CCC(C(=O)N3CCN(c4ccccc4F)CC3)CC2)cc(OC)c1OC	none (no result: Biofilm kill mix)
COc1ccccc1N1CCN(S(=O)(=O)c2ccc3c4c(cccc24)C(=O)N3)CC1	none (no result: Biofilm kill mix)
Cc1ccc(CN2CCN(CC(=O)N/N=C/c3ccc(C)o3)CC2)cc1	RGS7-Gao reg inconclusive
O=[N+]([O-])c1cc2c(cc1/C=N/n1c(-c3ccccc3)n[nH]c1=S)OCO2	none (no result: Biofilm kill mix)
COC(=O)c1ccccc1NC(=O)/C=C/C(=O)O	RGS16-Gao HTS 34 | RGS4-Gao HTS 87 | Avidin counter inactive | RGS8-Gao single inactive | RGS7-Gao single inactive | RGS16-Gao conf inactive | RGS4-Gao single inactive | RGS19-Gao conf inactive
O=C(c1cnccn1)N(Cc1ccco1)C1(C(=O)NC2CCCCC2)CCCCC1	RGS16-Gao HTS -54 (no result: Biofilm kill mix) | RGS4-Gao HTS 79 | Avidin counter inactive | RGS8-Gao single inactive | RGS7-Gao single inactive | RGS16-Gao conf inactive | RGS4-Gao single inactive | RGS19-Gao conf inactive
CCOC(=O)C(=O)N(Nc1ccccc1C)c1ccccc1C	none
CN(C)C(=O)CSc1nnc(-c2ccc(F)cc2)c2ccccc12	RGS7-Gao reg inconclusive, RGS4-Gao reg 28, RGS8-Gao reg 51 | Avidin counter inactive | RGS8-Gao single inactive | RGS7-Gao single inactive | RGS16-Gao conf inactive | RGS4-Gao single inactive | RGS19-Gao conf inactive
Cc1c(Cl)cccc1NC(=S)NC(=O)CCN1C(=O)c2ccccc2C1=O	RGS7-Gao reg 47, RGS4-Gao reg 49 | Avidin counter inactive | RGS8-Gao single inactive | RGS7-Gao single inactive | RGS16-Gao conf inactive | RGS4-Gao single inactive | RGS19-Gao conf inactive
CC(=O)c1ccc(NC(=O)C(C)OC(=O)c2ccc3c(c2)nc(C)n3-c2ccccc2)cc1 (stereo not drawn)	RGS16-Gao HTS 219[activator] | RGS4-Gao HTS 112 | Avidin counter inactive | RGS8-Gao single inactive | RGS7-Gao single inactive | RGS16-Gao conf inactive | RGS4-Gao single inactive | RGS19-Gao conf inactive
O=C(O)CSCC(=O)Nc1ccc(Br)c(C(F)(F)F)c1	RGS7-Gao reg inconclusive, RGS4-Gao reg -38, RGS8-Gao reg 32, RGS16-Gao HTS -12 | Avidin counter inactive | RGS8-Gao single inactive | RGS7-Gao single inactive | RGS16-Gao conf inactive | RGS4-Gao single inactive | RGS19-Gao conf inactive
CCCn1c(SCC(=O)N2CCCC2)nc2c1c(=O)n(C)c(=O)n2C	RGS7-Gao reg 188[activator], RGS4-Gao reg 157[activator] (no result: Biofilm kill mix) | Avidin counter inactive | RGS8-Gao single inactive | RGS7-Gao single inactive | RGS16-Gao conf inactive | RGS4-Gao single inactive | RGS19-Gao conf inactive
OCCN1CCN(c2cc(C(F)(F)F)nc3c(F)cccc23)CC1	RGS7-Gao reg inconclusive, RGS4-Gao reg -9.0, RGS8-Gao reg 10.8, RGS16-Gao HTS -6.6 | Avidin counter inactive | RGS8-Gao single inactive | RGS7-Gao single inactive | RGS16-Gao conf inactive | RGS4-Gao single inactive | RGS19-Gao conf inactive
O=[N+]([O-])c1ccc(C2=NN(c3ccccc3)C(c3ccco3)C2)cc1 (stereo not drawn)	RGS7-Gao reg inconclusive
COc1ccc(S(=O)(=O)Nc2nc3ccccc3s2)cc1	none (no result: Biofilm kill mix)
CC(=O)C1=C(O)C(=O)N(Cc2ccccc2)C1c1cccs1 (stereo not drawn)	RGS7-Gao reg 202[activator] (no result: Biofilm kill mix) | RGS4-Gao HTS 119 | Avidin counter inactive | RGS8-Gao single inactive | RGS7-Gao single inactive | RGS16-Gao conf inactive | RGS4-Gao single inactive | RGS19-Gao conf inactive
CNS(=O)(=O)c1ccc(C)cc1	none (no result: Biofilm kill mix)
CC(C)(C)OC(=O)N1CCC(c2cc(=O)n3[nH]cc(C(=O)Nc4ccc(F)c(Cl)c4)c3n2)CC1	RGS7-Gao reg inconclusive
CC(=O)c1ccc(NC(=O)C(C)N2CCN(C/C=C/c3ccccc3)CC2)cc1 (stereo not drawn)	RGS7-Gao reg 151[activator], RGS4-Gao reg 162[activator] | Avidin counter inactive | RGS8-Gao single inactive | RGS7-Gao single inactive | RGS16-Gao conf inactive | RGS4-Gao single inactive | RGS19-Gao conf inactive
C#CCOCCOCCOCCNc1nc(N2CCN(C(=O)[C@H]([C@@H](C)CC)n3cc([C@@H](N)CO)nn3)CC2)nc(N2CCN(C(=O)[C@H]([C@@H](C)CC)n3cc([C@@H](N)Cc4ccc(O)cc4)nn3)CC2)n1	RGS7-Gao reg 18, RGS4-Gao reg 22, RGS8-Gao reg 41, RGS16-Gao HTS 18 | Avidin counter inactive | RGS8-Gao single inactive | RGS7-Gao single inactive | RGS16-Gao conf inactive | RGS4-Gao single inactive | RGS19-Gao conf inactive
NC1CCN(c2c(F)cc3c(=O)c(C(=O)O)cn(C4CC4)c3c2Cl)C1 (stereo not drawn)	RGS7-Gao reg inconclusive
NS(=O)(=O)c1ccc(CNC(=O)/C=C/c2ccco2)cc1	RGS7-Gao reg inconclusive | Avidin counter inactive | RGS8-Gao single inactive | RGS7-Gao single inactive | RGS16-Gao conf inactive | RGS4-Gao single inactive | RGS19-Gao conf inactive
C=CCOC(=O)C(=O)/C=C/c1c(C)n(C)n(-c2ccccc2)c1=O	RGS7-Gao reg 154[activator], RGS4-Gao reg 150[activator] | Avidin counter inactive | RGS8-Gao single inactive | RGS7-Gao single inactive | RGS16-Gao conf inactive | RGS4-Gao single inactive | RGS19-Gao conf inactive
O=C(Cn1cnc2cc([N+](=O)[O-])ccc2c1=O)NCc1ccccc1	none
CSc1nn2c(C(F)(F)F)cc(C(F)(F)F)nc2c1C(N)=O	RGS7-Gao reg inconclusive
CN(C)c1ccc(/C=C/c2ccc3c4ccccc4ccc3[n+]2-c2ccccc2)cc1	RGS7-Gao reg inconclusive
O=C(CN1C(=O)NC2(CCCC2)C1=O)NCCC1=CCCCC1	RGS7-Gao reg 29, RGS4-Gao reg 37, RGS8-Gao reg 31 (no result: Biofilm kill mix) | Avidin counter inactive | RGS8-Gao single inactive | RGS7-Gao single inactive | RGS16-Gao conf inactive | RGS4-Gao single inactive | RGS19-Gao conf inactive
CCOC(=O)c1csc(N)c1-c1ccc([N+](=O)[O-])cc1	RGS7-Gao reg inconclusive
Cc1ccc(/C(O)=C/C(=O)C(=O)NC23CC4CC(CC(C4)C2)C3)cc1	RGS7-Gao reg inconclusive
O=C1c2ccccc2C(=O)N1c1ncn[nH]1	RGS7-Gao reg inconclusive
